Entries after “also recorded” stand apart in the source; their conditions may differ. Where two headings read alike, the source gives them in different places. Marks after values point to notes of the source that are not given here.
Legend:
[1] = target: human recombinant GABAA receptor α4β2γ2 (Homo sapiens, UniProt P18507+P48169); assay: Two-electrode voltage clamp in Xenopus oocytes, α4β2γ2; type: cell-based; details: TEVC; for Potentiation of the GABA (EC20) response on α4β2γ2 receptors: oocytes, Padsevonil 10 and 30 µmol/L, Ro 15-4513 1 µmol/L
Procedure, shortened: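 Human recombinant receptors expressed in Xenopus oocytes; automated two-electrode voltage clamp at −60 mV in frog Ringer (115 mM NaCl, 2.5 mM KCl, 1.8 mM CaCl₂, 10 mM HEPES, pH 7.2). Two 20 s GABA (EC₂₀) control applications 6 min apart; test compound pre-incubated 6 min, then co-applied with GABA for 20 s. Potentiation is I(GABA+drug)/I(GABA); EC50 from sigmoidal nonlinear fit.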

photosensitive epilepsy = details: cited from earlier work
Lennox–Gastaut syndrome = details: stable dosages over a 3-year period; cited from earlier work
[2] = target: human recombinant GABAA receptor α2β2γ2 (Homo sapiens, UniProt P18507+P47869); assay: Two-electrode voltage clamp in Xenopus oocytes, α2β2γ2; type: cell-based; details: for Function relative efficacy, normalized toward chlordiazepoxide (10 µmol/L): Padsevonil 10 µmol/L, GABA EC20, TEVC, α2β2γ2
[3] = test system: PTZ-induced clonic seizures; details: repeated = twice daily for 4 consecutive days; cited from earlier work
SV2A [4] = details: cited from earlier work
[5] = target: C isoform of SV2 proteins; details: cited from earlier work
[6] = target: human recombinant GABAA receptor α5β2γ2 (Homo sapiens, UniProt P18507+P31644); assay: Two-electrode voltage clamp in Xenopus oocytes, α5β2γ2; type: cell-based; details: for Function relative efficacy, normalized toward chlordiazepoxide (10 µmol/L): Padsevonil 10 µmol/L, GABA EC20, TEVC, α5β2γ2
Procedure, shortened: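 Human α5β2γ2 receptors expressed in oocytes. GABA (EC₂₀) was applied twice for 20 s, 6 min apart, as control. Test compound (1 nmol/L–30 µmol/L) was preincubated 6 min, then co-applied with GABA for 20 s. EC₅₀ came from a sigmoidal fit of data normalized to maximal potentiation. Efficacy at 10 µmol/L was normalized to chlordiazepoxide 10 µmol/L. Mean ± SEM, n = 6–26.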

[7] = target: B isoform of SV2 proteins; details: cited from earlier work
[8] = target: human recombinant GABAA receptor α3β2γ2 (Homo sapiens, UniProt P18507+P34903); assay: Two-electrode voltage clamp in Xenopus oocytes, α3β2γ2; type: cell-based; details: for Function relative efficacy, normalized toward chlordiazepoxide (10 µmol/L): Padsevonil 10 µmol/L, GABA EC20, TEVC, α3β2γ2
[9] = target: human recombinant GABAA receptor α1β2γ2 (Homo sapiens, UniProt P14867+P18507); assay: Two-electrode voltage clamp in Xenopus oocytes, α1β2γ2; type: cell-based; details: for Function relative efficacy, normalized toward chlordiazepoxide (10 µmol/L): Padsevonil 10 µmol/L, GABA EC20, TEVC, α1β2γ2
[10] = target: recombinant human GABAARs (α1β2γ2) (Homo sapiens, UniProt P14867+P18507); type: cell-based; details: for Function relative efficacy, normalized toward zolpidem (1 µmol/L): Padsevonil 10 µmol/L; for Cl− currents evoked in the absence of GABA: no GABA, concentrations up to 30 µmol/L
BZD site of GABAARs = details: cited from earlier work
[11] = target: recombinant GABAARs, benzodiazepine (BZD) binding site; details: cited from earlier work
[12] = test system: treatment-resistant focal epilepsy; details: Phase IIa proof-of-concept trial; cited from earlier work
[13] = test system: native GABAARs in cultured rat primary cortical neurons; type: cell-based; details: manual patch clamp, rat primary neuronal cultures, GABA at EC20 as printed
SV2A [14] = details: cited from earlier work; remark: listed apart in the source

human recombinant GABAA receptor α2β2γ2, sequence (P47869 29-451): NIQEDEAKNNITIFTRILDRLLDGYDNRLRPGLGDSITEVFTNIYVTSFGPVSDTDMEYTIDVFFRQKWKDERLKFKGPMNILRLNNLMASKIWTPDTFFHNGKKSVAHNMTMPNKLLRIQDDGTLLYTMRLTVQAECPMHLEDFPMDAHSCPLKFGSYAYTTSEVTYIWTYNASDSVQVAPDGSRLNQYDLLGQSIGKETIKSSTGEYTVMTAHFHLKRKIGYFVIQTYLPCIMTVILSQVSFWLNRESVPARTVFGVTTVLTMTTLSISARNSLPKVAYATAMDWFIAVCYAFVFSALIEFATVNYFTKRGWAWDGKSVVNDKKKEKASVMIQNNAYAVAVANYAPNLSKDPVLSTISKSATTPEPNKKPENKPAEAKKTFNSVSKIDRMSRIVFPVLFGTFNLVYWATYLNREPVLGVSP
human recombinant GABAA receptor α2β2γ2, sequence (P47870 25-512 partner limits assumed): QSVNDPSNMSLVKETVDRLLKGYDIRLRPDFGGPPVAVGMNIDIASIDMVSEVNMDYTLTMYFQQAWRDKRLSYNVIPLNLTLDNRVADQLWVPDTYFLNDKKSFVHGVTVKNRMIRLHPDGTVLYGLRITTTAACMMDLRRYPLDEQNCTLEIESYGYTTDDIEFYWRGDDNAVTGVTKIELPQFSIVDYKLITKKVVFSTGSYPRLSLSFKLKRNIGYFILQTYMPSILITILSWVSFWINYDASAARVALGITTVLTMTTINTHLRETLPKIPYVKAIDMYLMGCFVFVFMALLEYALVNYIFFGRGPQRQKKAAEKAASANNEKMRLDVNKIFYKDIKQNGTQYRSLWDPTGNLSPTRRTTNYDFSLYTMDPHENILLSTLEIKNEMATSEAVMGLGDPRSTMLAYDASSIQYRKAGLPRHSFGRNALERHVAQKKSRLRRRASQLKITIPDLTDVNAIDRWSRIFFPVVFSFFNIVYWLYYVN
human recombinant GABAA receptor α2β2γ2, sequence (P18507 40-475): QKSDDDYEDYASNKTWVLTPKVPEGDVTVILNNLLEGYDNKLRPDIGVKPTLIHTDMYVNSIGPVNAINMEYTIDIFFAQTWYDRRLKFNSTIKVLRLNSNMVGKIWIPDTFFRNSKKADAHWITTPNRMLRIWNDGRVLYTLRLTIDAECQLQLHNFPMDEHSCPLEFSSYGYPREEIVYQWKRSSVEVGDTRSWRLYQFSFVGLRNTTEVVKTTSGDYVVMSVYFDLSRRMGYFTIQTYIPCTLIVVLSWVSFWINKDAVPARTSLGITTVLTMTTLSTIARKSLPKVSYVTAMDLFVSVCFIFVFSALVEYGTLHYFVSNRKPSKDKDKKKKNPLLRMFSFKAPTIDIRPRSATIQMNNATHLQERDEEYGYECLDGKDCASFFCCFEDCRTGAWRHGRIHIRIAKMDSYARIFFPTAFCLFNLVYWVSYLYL
human recombinant GABAA receptor α4β2γ2, sequence (P48169 36-554): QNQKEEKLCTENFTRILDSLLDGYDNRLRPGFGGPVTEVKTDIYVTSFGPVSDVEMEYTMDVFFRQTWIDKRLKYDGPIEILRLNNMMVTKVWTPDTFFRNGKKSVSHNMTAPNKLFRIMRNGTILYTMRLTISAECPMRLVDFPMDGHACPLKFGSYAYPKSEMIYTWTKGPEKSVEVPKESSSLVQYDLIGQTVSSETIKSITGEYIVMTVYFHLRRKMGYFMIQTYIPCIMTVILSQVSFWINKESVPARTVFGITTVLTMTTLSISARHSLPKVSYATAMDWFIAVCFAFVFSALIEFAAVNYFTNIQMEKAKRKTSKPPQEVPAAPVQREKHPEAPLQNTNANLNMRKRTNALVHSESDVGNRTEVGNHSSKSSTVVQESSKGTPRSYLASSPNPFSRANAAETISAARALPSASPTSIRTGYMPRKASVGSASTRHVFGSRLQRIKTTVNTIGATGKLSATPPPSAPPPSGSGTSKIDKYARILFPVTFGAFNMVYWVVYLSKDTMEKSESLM
human recombinant GABAA receptor α4β2γ2, sequence (P47870 25-512 partner limits assumed): as the sequence (P47870 25-512 partner limits assumed) above
human recombinant GABAA receptor α4β2γ2, sequence (P18507 40-475): as the sequence (P18507 40-475) above
human recombinant GABAA receptor α5β2γ2, sequence (P31644 32-462): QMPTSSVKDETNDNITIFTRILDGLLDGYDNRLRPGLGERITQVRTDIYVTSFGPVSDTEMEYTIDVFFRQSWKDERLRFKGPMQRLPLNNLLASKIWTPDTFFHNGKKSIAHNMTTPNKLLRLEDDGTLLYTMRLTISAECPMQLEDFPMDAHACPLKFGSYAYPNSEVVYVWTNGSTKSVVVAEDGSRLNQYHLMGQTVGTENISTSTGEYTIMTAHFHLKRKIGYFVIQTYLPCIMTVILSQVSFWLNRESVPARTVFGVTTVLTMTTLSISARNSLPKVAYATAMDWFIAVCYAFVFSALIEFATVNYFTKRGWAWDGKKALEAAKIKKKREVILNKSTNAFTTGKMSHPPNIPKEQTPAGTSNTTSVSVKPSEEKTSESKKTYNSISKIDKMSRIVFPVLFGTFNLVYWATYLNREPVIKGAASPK
human recombinant GABAA receptor α5β2γ2, sequence (P47870 25-512 partner limits assumed): as the sequence (P47870 25-512 partner limits assumed) above
human recombinant GABAA receptor α5β2γ2, sequence (P18507 40-475): as the sequence (P18507 40-475) above
human recombinant GABAA receptor α3β2γ2, sequence (P34903 29-492): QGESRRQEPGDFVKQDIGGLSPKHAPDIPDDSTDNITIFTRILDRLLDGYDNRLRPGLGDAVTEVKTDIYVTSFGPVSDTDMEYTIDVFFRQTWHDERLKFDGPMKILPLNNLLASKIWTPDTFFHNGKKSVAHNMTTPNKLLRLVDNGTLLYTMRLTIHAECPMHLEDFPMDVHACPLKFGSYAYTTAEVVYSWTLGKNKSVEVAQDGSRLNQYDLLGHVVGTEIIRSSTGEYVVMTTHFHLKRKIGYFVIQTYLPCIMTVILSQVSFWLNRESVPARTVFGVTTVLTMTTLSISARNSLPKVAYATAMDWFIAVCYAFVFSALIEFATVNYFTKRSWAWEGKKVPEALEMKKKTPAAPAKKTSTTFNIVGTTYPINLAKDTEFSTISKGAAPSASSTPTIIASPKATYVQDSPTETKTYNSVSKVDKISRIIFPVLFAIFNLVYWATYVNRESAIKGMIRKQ
human recombinant GABAA receptor α3β2γ2, sequence (P47870 25-512 partner limits assumed): as the sequence (P47870 25-512 partner limits assumed) above
human recombinant GABAA receptor α3β2γ2, sequence (P18507 40-475): as the sequence (P18507 40-475) above
human recombinant GABAA receptor α1β2γ2, sequence (P14867 28-456): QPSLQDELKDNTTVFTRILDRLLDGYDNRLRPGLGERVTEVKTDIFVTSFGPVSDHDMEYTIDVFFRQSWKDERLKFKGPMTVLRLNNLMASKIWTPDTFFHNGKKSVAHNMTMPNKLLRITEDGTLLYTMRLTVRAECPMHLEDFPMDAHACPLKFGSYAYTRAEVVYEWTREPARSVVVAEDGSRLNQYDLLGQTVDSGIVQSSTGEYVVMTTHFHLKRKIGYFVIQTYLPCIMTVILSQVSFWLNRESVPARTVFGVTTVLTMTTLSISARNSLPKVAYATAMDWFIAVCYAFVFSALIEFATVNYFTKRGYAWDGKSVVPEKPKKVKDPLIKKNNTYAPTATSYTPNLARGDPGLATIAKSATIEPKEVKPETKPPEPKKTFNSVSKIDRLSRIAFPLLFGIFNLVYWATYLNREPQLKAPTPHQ
human recombinant GABAA receptor α1β2γ2, sequence (P47870 25-512 partner limits assumed): as the sequence (P47870 25-512 partner limits assumed) above
human recombinant GABAA receptor α1β2γ2, sequence (P18507 40-475): as the sequence (P18507 40-475) above
recombinant human GABAARs (α1β2γ2), sequence (P14867 28-456): as the sequence (P14867 28-456) above
recombinant human GABAARs (α1β2γ2), sequence (P47870 25-512 partner limits assumed): as the sequence (P47870 25-512 partner limits assumed) above
recombinant human GABAARs (α1β2γ2), sequence (P18507 40-475): as the sequence (P18507 40-475) above

Cc1ccc(-c2nc3ccc(C)cn3c2CC(=O)N(C)C)cc1 [zolpidem, Zolpidem, reference compound]
Potentiation of the GABA (EC20) response on α4β2γ2 receptors [1]: insensitive

COCc1c(C(=O)OC(C)C)ncc2[nH]c3ccc(OCc4ccccc4)cc3c12 [Abecarnil]
Clinical efficacy / tolerance development (photosensitive epilepsy): without development of tolerance

CN1C(=O)CC(=O)N(c2ccccc2)c2cc(Cl)ccc21 [Clobazam]
Seizure control / tolerance development (Lennox–Gastaut syndrome): sustained seizure control

COCc1nn2c(CN3C[C@@H](CC(F)(F)Cl)CC3=O)c(C(F)(F)F)nc2s1 [Padsevonil, (4R)‐4‐(2‐chloro‐2,2‐difluoroethyl)‐1‐{[2‐(methoxymethyl)‐6‐(trifluoromethyl)imidazo[2,1‐b][1,3,4]thiadiazol‐5‐yl]methyl}pyrrolidin‐2‐one]
EC50 [2]: 1740 ± 258 nM | Function relative efficacy, normalized toward chlordiazepoxide (10 µmol/L) [2]: 26 ± 4 (n = 13) ^b % | Function relative efficacy, normalized toward chlordiazepoxide (10 µmol/L) ([2]; listed as padsevonil): 26% | Tolerance: increase of PTZ seizure threshold after acute versus repeated dosing [3]: tolerance was not developed | Dissociation kinetics from SV2A (SV2A [4]; compared with LEV and BRV): significantly slower dissociation kinetics | Affinity for SV2A relative to LEV (SV2A [4]; radioligand displacement): ~2000 fold | Affinity for SV2A relative to brivaracetam (BRV) (SV2A [4]; radioligand displacement): approximately 100 fold | pKi SV2A (SV2A [4]; radioligand displacement): 8.5 | pKi SV2C [5]: 8.5 | EC50 [6]: 281 ± 73 nM | Function relative efficacy, normalized toward chlordiazepoxide (10 µmol/L) [6]: 41 ± 10 (n = 10) ^b % | Function relative efficacy, normalized toward chlordiazepoxide (10 µmol/L) ([6]; listed as padsevonil): 41% | pKi SV2B [7]: 7.9 | EC50 [8]: 2090 ± 227 nM | Function relative efficacy, normalized toward chlordiazepoxide (10 µmol/L) [8]: 56 ± 6 (n = 18) ^b % | Function relative efficacy, normalized toward chlordiazepoxide (10 µmol/L) ([8]; listed as padsevonil): 56% | EC50 [9]: 295 nM | Function relative efficacy, normalized toward chlordiazepoxide (10 µmol/L) [9]: 60 ± 6% | Function relative efficacy, normalized toward chlordiazepoxide (10 µmol/L) ([9]; listed as padsevonil): 60% | Higher potency for receptors with α1 or α5 subunits than for those with α2 or α3 subunits ([9]; TEVC, oocytes, α1/α5 versus α2/α3): approximately sixfold | EC50 [10]: 138 ± 29 nM | Effect on maximal activation of the receptor ([10]; GABA 30 µmol/L (EC90), data not shown): does not overstimulate the receptor | Potentiation of the GABA (agonist) response ([10]; GABA at EC20 set to 100%, patch clamp, human α1β2γ2 in CHO): 167% | Function relative efficacy, normalized toward zolpidem (1 µmol/L) ([10]; GABA EC20, patch clamp, same cell): 41 ± 4% | Function relative efficacy, normalized toward zolpidem (1 µmol/L) ([10]; GABA EC20, patch clamp, same cell, listed as padsevonil): 41% | Relative efficacy, GABA EC20 response as % of that of zolpidem (1 µmol/L) ([10]; Padsevonil 30 µmol/L, GABA EC20, patch clamp, same cell): 35% | Cl− currents evoked in the absence of GABA [10]: did not elicit | Cl− currents evoked in the absence of GABA ([10]; listed as padsevonil): did not evoke | BZD site occupancy ED50 (BZD site of GABAARs; in vivo, mice): 36 mg/kg | Occupancy on GABAARs at doses highly active in models of drug-resistant epilepsy (BZD site of GABAARs; nonclinical studies): < 20% | Potentiation of the GABA (EC20) response on α4β2γ2 receptors [1]: did not potentiate; also recorded: does not activate | Potentiation of the GABA (EC20) response on α4β2γ2 receptors ([1]; listed as padsevonil): no activity was observed | Function EC50, potentiation of GABA EC20 ([1]; α4β2γ2 in Xenopus oocytes): No potentiation | pKi benzodiazepine (BZD) binding site [11]: 6.4 | Clinical efficacy [12]: robust efficacy | pEC50, potentiation of neuronal GABAAR activity [13]: 6.68 | SV2A occupancy ED50 (SV2A [14]; in vivo, mice): 0.2 mg/kg | SV2A occupancy at doses highly active in models of drug-resistant epilepsy (SV2A [14]; nonclinical studies): > 95%

CCOC(=O)c1ncn2c1CN(C)C(=O)c1cc(N=[N+]=[N-])ccc1-2 [Ro 15‐4513, reference compound]
Potentiation of the GABA (EC20) response on α4β2γ2 receptors [1]: potentiated
